# An excerpt weighted towards active compounds, which were near 1.3% of everything screened.
# PfG6PD inh = PfG6PD (Plasmodium falciparum) enzyme inhibition | inhibition, % at 20 µM | hit rate 0.78% among 350,000 | PfGluPho enzyme, NADPH resazurin-diaphorase fluorescence;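 active = inhibition reaching at least a set limit at 20 µM in the primary screen, cut at about 59% in these data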;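 also: 0% = DMSO wells with substrate and 100% = DMSO wells lacking glucose-6-phosphate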
# Diaph inh CS = inhibits diaphorase or chemically oxidizes, flagging diaphorase assay artifacts | diaphorase resazurin-to-resorufin fluorescence, NADH, 16 min; bacterial (C. kluyveri) enzyme, not human | inhibition, % at 20 µM | hit rate 0.69% among 190,000;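 active = primary screen inhibition at 20 µM above a set limit, cut at about 50% in these data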;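 also: plate controls were DMSO with full reaction for no effect and wells lacking NADH for full effect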
#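 System: Bacterial diaphorase enzyme (C. kluyveri) | Incubation: 16-min room-temperature incubation before reading | Benchmarks: No-NADH positive control and DMSO neutral control | Measured by: Resorufin fluorescence 544/590 nm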
# G6PDH counter = counter-screen for G6PDH assay hits: L. mesenteroides G6PDH inhibition. Purified L. mesenteroides G6PDH, diaphorase/resazurin coupled fluorescence, 45 min. inhibition, % at 5 µM. hit rate 0.12% among 200,000. AID 1020; in the data active = inhibition above about 50%
# Tb hexokinase = T. brucei hexokinase 1 inhibition; recombinant TbHK1, G6PDH-coupled NADH A340; hit rate 0.11% among 220,000; inhibition, % at 10 µM; AID 1430;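 active = inhibition of 50% or more in the single-dose primary screen; inactive = inhibition below 50%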
# HKDC1 inhibitor = inhibitors of human hexokinase HKDC1; hit rate 0.16% among 340,000; Q2TB90; AID 493160; inhibition, % at 20 µM; recombinant HKDC1, G6PDH/diaphorase resazurin coupled fluorescence;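 active = inhibition above about 35% when tested at 20 µM, limit read from the data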;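 also: plate controls were DMSO wells with enzyme for no effect and DMSO wells lacking enzyme for full effect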
# Target sequence (Q2TB90 whole entry, looked up): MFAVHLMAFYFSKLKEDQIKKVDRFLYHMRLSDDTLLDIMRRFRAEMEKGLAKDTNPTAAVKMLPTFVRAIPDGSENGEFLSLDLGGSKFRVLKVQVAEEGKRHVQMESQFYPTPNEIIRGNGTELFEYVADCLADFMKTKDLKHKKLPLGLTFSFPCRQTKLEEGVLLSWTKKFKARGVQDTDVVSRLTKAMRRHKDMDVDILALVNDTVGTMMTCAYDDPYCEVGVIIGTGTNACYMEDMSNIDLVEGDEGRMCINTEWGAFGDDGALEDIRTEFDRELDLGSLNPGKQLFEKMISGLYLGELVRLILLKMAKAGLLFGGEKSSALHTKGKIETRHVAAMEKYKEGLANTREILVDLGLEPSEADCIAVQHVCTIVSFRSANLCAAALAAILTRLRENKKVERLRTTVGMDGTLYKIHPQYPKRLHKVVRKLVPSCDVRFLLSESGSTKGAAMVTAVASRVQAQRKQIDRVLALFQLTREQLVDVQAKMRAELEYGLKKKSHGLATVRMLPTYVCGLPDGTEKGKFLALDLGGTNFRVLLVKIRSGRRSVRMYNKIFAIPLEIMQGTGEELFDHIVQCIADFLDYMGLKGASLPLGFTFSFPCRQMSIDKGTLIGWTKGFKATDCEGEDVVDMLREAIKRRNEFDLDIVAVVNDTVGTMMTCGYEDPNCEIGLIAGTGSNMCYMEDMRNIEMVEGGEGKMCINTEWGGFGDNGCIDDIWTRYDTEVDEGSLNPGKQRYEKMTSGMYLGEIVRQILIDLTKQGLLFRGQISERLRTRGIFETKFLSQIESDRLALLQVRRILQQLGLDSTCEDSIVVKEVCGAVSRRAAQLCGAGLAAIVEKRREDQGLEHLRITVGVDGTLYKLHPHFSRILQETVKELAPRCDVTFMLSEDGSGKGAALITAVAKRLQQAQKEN
#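 Assay system: in-house recombinant HK5 (HKDC1) enzyme. Input: HKDC1 at 5 µg/mL. Medium: Tris pH 8.0 buffer with MgCl2, Tween-20, BSA, BME. Dosing: single 20 µM dose. Schedule: 90 min reaction incubation at room temperature, dark. Signal: resazurin-to-resorufin fluorescence via G6PDH and diaphorase coupling, 525/613 nm. Controls: DMSO-enzyme wells negative, buffer-substituted wells positive.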
# PfG6PD confirm = PfG6PD inhibition, single-dose confirmed; shares compounds with PfG6PD inh; recombinant PfGluPho, NADPH-diaphorase-resazurin fluorescence; inhibition, % at 20 µM; hit rate 34% among 2,400;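 active = inhibition of at least 50% at 20 µM in any single replicate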;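 also: 0% = DMSO with substrate and 100% = DMSO lacking glucose-6-phosphate substrate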
# Diaphorase 10uM = counter-screen for P. falciparum G6PD inhibitors: diaphorase inhibitors, oxidizers; shares compounds with PfG6PD inh; diaphorase-coupled resazurin reduction, fluorescence, NADPH 10 uM; inhibition, % at 20 µM; hit rate 39% among 820;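 active = average inhibition reaching 50% or more with the compound at 20 µM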;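 also: resorufin red fluorescence formed as diaphorase reduces resazurin using NADPH; 0% = DMSO with enzyme and 100% = DMSO without enzyme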
# Diaphorase 30uM = inhibits diaphorase or oxidizes, flagging false PfG6PD hits. shares compounds with PfG6PD inh. Diaphorase/resazurin coupled assay, resorufin fluorescence, 30 uM NADPH. inhibition, % at 20 µM. hit rate 29% among 820. AID 504863;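 active = inhibition averaging 50% or more, tested at 20 µM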;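 also: 0% = DMSO with enzyme and 100% = DMSO wells lacking diaphorase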
# Numbers without * were called inactive; . = no result shown.
SMILES,PfG6PD inh,Diaph inh CS,G6PDH counter,Tb hexokinase,HKDC1 inhibitor,PfG6PD confirm,others
c1ccc(Sc2ccncc2)cc1,12,.,.,.,.,.,
CCN1C(=O)C2C(c3cccc(F)c3)NC(C)(C(=O)OC)C2C1=O (centres undefined),-8,12,8,-1,-2,.,
C=C1C(C(=O)Nc2cccc(OC)c2)C1C(=O)Nc1cccc(OC)c1 (centres undefined),2,0,6,-4,-5,.,
NC1=C(Cl)C(=O)c2ccccc2C1=O,-94,.,.,.,-16,.,
COc1ccc(NC(=S)N(CCC(C)C)C2CCN(C(C)C)CC2)cc1Cl,69*,.,.,.,-4,83*,Diaphorase 10uM=-13;Diaphorase 30uM=-14
NC(=O)C1CCN(C2=C(NS(=O)(=O)c3ccccc3)C(=O)c3ccccc3C2=O)CC1,-4,.,.,-15,15,.,
CCC1(C)Cc2c(sc3nc(NC)n(C)c(=O)c23)CO1 (centres undefined),8,18,15,-8,6,.,
COc1ccccc1C(=O)Nc1nnc(S(=O)(=O)N(C)Cc2ccccc2)s1,13,.,.,.,0,.,
O=C(O)CSc1c2ccccc2cc2ccccc12,8,.,.,.,-1,.,
O=C(O)c1[nH]c2ccccc2c1C(c1ccccc1)c1c(C(=O)O)[nH]c2ccccc12,-20,.,.,.,9,.,
Cc1cc(NC(=O)C2CCCN(S(=O)(=O)c3c(C)noc3C)C2)n[nH]1 (centres undefined),12,10,4,3,-9,.,
COc1cc(OC)c(N(C)S(=O)(=O)c2cccc(C(=O)Nc3nccs3)c2)cc1Cl,8,.,.,.,-1,.,
CC(NCc1ccccc1)c1ccccc1O (centres undefined),-4,.,.,1,-5,.,
CC(C)Nc1ccc(Nc2ccnc3cc4ccccc4cc23)cc1,65*,.,.,-15,3,19,
CC(C)(C)c1ccc(N=C2SCC(=O)N2Cc2cccs2)cc1,64*,.,.,-1,3,-20,
O=C(CSc1ccccc1)Nc1nnc(COc2ccc(Cl)cc2)s1,78*,8,18,10,-26,43,
CCN(CC)c1ncnc2c1sc1nc(C)cc(C)c12,72*,22,12,-1,13,36,
COc1cccc(C(=O)/C=C2\Sc3ccccc3N2C)c1,82*,1,-3,-6,-9,41,
N#CC1=C2SCN(Cc3ccco3)CN2C(=O)CC1c1ccccc1F (centres undefined),67*,46,30,-23,2,30,
Cc1ccc(NNS(=O)(=O)c2ccc(C)cc2)cc1,99*,20,9,2,-4,54*,Diaphorase 10uM=30;Diaphorase 30uM=-6
Cn1c(CS/C(N)=N/N=C/c2ccccc2)c(Br)c(=O)n1-c1ccccc1,64*,12,-5,-6,-17,16,
O=C(CSc1ccc([N+](=O)[O-])cc1)OCC(=O)N1CCCC1=O,-7,.,.,.,4,.,
O=C(Nc1nc(-c2ccccc2)cs1)C1CCCN(S(=O)(=O)c2ccccc2)C1 (centres undefined),25,6,6,-1,2,.,
Cc1ccc(NC(=O)CN2CCN(S(=O)(=O)c3cccs3)CC2)cc1S(=O)(=O)N(C)C,2,7,1,-4,-3,.,
OCC[C@@H]1C[C@H](O)[C@@H](O)[C@]2(Cc3ccccc3O2)O1,12,.,.,.,-3,.,
SMILES,PfG6PD inh,Diaph inh CS,G6PDH counter,Tb hexokinase,HKDC1 inhibitor,PfG6PD confirm,others
N#CC1=C2SCN(Cc3ccco3)CN2C(=O)CC1c1cccc2ccccc12 (centres undefined),63*,42,28,-7,14,15,
Nc1nc2ccccc2n1/N=C/c1ccc2c(c1)OCO2,36,.,.,-47,1,.,
COc1ccccc1-c1oc2ccccc2c1-c1ccc2cc[nH]c2c1,63*,.,.,.,4,-11,
CN(C)/C=C1/Oc2c(ccc3ccccc23)C1=O,2,32,3,-9,7,.,
COc1ccc2oc(C)c(C(=O)c3ccc([N+](=O)[O-])cc3)c2c1,67*,18,-4,-6,15,15,
Cc1ccc2cccc(S(=O)(=O)N3CCCc4ccccc43)c2n1,67*,23,9,-1,6,33,
CCOC(=O)c1c(-c2ccc(C)o2)csc1NC(=O)COC(=O)c1cccs1,59*,23,2,5,5,-3,
c1ccc(-c2nnc3sc(-c4ccncc4)nn23)cc1,1,22,-16,-3,-4,.,
Cc1ccc(Cc2c(-c3ccc(Cl)cc3)nc3cc(C)ccn23)cc1,96*,.,.,.,.,3,
Nc1ccnc(Oc2ccc(F)cc2)c1,4,3,10,-3,-15,.,
O=C(O)C1C2C=CC(C2)C1C(=O)Nc1ccc(Cl)c(Cl)c1 (centres undefined),-24,.,.,.,2,.,
O=C(/C=C/c1ccco1)N1CCc2ccccc21,10,29,4,-29,15,.,
CC(NC(=O)COC(=O)c1ccc(OCC2CCCO2)cc1)c1ccccc1Cl (centres undefined),6,.,.,.,0,.,
CCc1c(C)nc2cc(-c3ccc(OC)c(OC)c3)nn2c1NCC1CC1,62*,4,-1,-27,1,6,
Cc1ccc(Oc2ccc(C(F)(F)F)cc2[N+](=O)[O-])c([N+](=O)[O-])n1,8,.,.,1,1,.,
CCc1ccc(Nc2nnc(SCC(=O)Nc3sccc3C(N)=O)s2)cc1,67*,25,3,28,6,7,
O=C(Sc1n[nH]c(=O)[nH]c1=O)c1ccccc1,111*,.,.,.,1,93*,Diaphorase 10uM=-8;Diaphorase 30uM=-9
COC(=O)CCC(=O)OC1(C)C(=O)C=C2C=C(C3CC3)N(CCc3ccccn3)C=C2C1=O (centres undefined),63*,.,.,-35,19,26,
N#Cc1c(NC(=O)COC(=O)C2=COCCO2)sc2c1CCCC2,-8,.,.,.,.,.,
c1cncc(-c2nc3cc4ccccc4cc3[nH]2)c1,62*,9,7,-41,-8,17,

# High-throughput results as filed in PubChem BioAssay.
